In ChEMBL document CHEMBL2390928:
Activity calls are given as the source filed them. No cut-off for these calls is given here.

Legend:
[1] = Induction of interphase microtubule depolymerization in rat A10 cells after 18 to 24 hrs by indirect immunofluorescence assay; assay type: cell-based
In short: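 Rat aortic smooth muscle A-10 cells are treated for 18 h, fixed in cold methanol, and stained for microtubules with a β-tubulin antibody by indirect immunofluorescence. […] It is computed per experiment over a wide concentration range, from at least 3 independent experiments, and reported as mean ± SD.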

HeLa = assay: Cytotoxicity against human HeLa cells assessed as growth inhibition after 48 hrs by SRB assay; assay type: functional, cell-based
SK-OV-3 [2] = assay: Cytotoxicity against human SKOV3 cells assessed as growth inhibition after 48 hrs by SRB assay; assay type: functional, cell-based; details: SK-OV-3, 48 h
MOLT-4 = assay: Growth inhibition of human MOLT4 cells; assay type: functional
HL-60(TB) = assay: Growth inhibition of human HL-60(TB) cells; assay type: functional
K562 = assay: Growth inhibition of human K562 cells; assay type: functional
CCRF-CEM = assay: Growth inhibition of human CCRF-CEM cells; assay type: functional
MDA-MB-435 [3] = assay: Cytotoxicity against human MDA-MB-435 cells assessed as growth inhibition after 48 hrs by SRB assay; assay type: functional, cell-based; details: MDA-MB-435, 48 h
Bos taurus = species on record: Bos taurus; assay: Displacement of [3H]-colchicine from bovine brain tubulin at 5 uM after 10 mins relative to control
In short: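 Electrophoretically homogeneous bovine brain tubulin, 1.0 µM, incubated 10 min at 37 °C with 5.0 µM [3H]colchicine and 5.0 µM inhibitor; colchicine binding inhibition expressed as percent ± SD.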

[4] = Inhibition of bovine brain tubulin assembly after 20 mins by spectrophotometric analysis; set-up: species or system Bos taurus
In short: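 Electrophoretically homogeneous bovine brain tubulin is used at 10 µM (1.0 mg/mL) with varying inhibitor concentrations. After 15 min preincubation at 30 °C, 0.4 mM GTP is added.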

MDA-MB-435 [5] = assay: Cell cycle arrest in human MDA-MB-435 cells assessed as increase in accumulation at G2/M phase at 44.1 to 73.5 nM after 18 hrs by FACS flow cytometric analysis; assay type: functional, cell-based
In short: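 Cells harvested, stained with Krishan's reagent (propidium iodide), analysed by flow cytometry; propidium iodide intensity plotted against event count to give cell cycle distribution.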

MDA-MB-468 = assay: Growth inhibition of human MDA-MB-468 cells; assay type: functional
BT-549 = assay: Growth inhibition of human BT549 cells; assay type: functional
Hs-578T = assay: Growth inhibition of human Hs578T cells; assay type: functional
MCF7 = assay: Growth inhibition of human MCF7 cells; assay type: functional
MDA-MB-231 = assay: Growth inhibition of human MDA-MB-231 cells; assay type: functional
DU-145 = assay: Growth inhibition of human DU145 cells; assay type: functional
PC-3 = assay: Growth inhibition of human PC3 cells; assay type: functional
TK-10 = assay: Growth inhibition of human TK10 cells; assay type: functional
UO-31 = assay: Growth inhibition of human UO31 cells; assay type: functional
SN12C = assay: Growth inhibition of human SN12C cells; assay type: functional
RXF 393 = assay: Growth inhibition of human RXF393 cells; assay type: functional
ACHN = assay: Growth inhibition of human ACHN cells; assay type: functional
A498 = assay: Growth inhibition of human A498 cells; assay type: functional
786-0 = assay: Growth inhibition of human 786-0 cells; assay type: functional
[6] = Growth inhibition of human NCI-ADR-RES cells; assay type: functional
SK-OV-3 [7] = assay: Growth inhibition of human SKOV3 cells; assay type: functional
OVCAR-8 = assay: Growth inhibition of human OVCAR8 cells; assay type: functional
OVCAR-5 = assay: Growth inhibition of human OVCAR5 cells; assay type: functional
OVCAR-3 = assay: Growth inhibition of human OVCAR3 cells; assay type: functional
OVCAR-4 = assay: Growth inhibition of human OVCAR4 cells; assay type: functional
UACC-62 = assay: Growth inhibition of human UACC62 cells; assay type: functional
SK-MEL-28 = assay: Growth inhibition of human SK-MEL-28 cells; assay type: functional
SK-MEL-5 = assay: Growth inhibition of human SK-MEL-5 cells; assay type: functional
SK-MEL-2 = assay: Growth inhibition of human SK-MEL-2 cells; assay type: functional
MDA-MB-435 [8] = assay: Growth inhibition of human MDA-MB-435 cells; assay type: functional
Malme-3M = assay: Growth inhibition of human MALME-3M cells; assay type: functional
M14 = assay: Growth inhibition of human M14 cells; assay type: functional
LOX IMVI = assay: Growth inhibition of human LOXIMVI cells; assay type: functional
U-251 = assay: Growth inhibition of human U251 cells; assay type: functional
SNB-19 = assay: Growth inhibition of human SNB19 cells; assay type: functional
SNB-75 = assay: Growth inhibition of human SNB75 cells; assay type: functional
SF-539 = assay: Growth inhibition of human SF539 cells; assay type: functional
SF-295 = assay: Growth inhibition of human SF295 cells; assay type: functional
SW-620 = assay: Growth inhibition of human SW620 cells; assay type: functional
SF-268 = assay: Growth inhibition of human SF268 cells; assay type: functional
KM12 = assay: Growth inhibition of human KM12 cells; assay type: functional
HT-29 = assay: Growth inhibition of human HT-29 cells; assay type: functional
HCT-116 = assay: Growth inhibition of human HCT116 cells; assay type: functional
HCT-15 = assay: Growth inhibition of human HCT15 cells; assay type: functional
[9] = Growth inhibition of human HCC2998 cells; assay type: functional; details: HCC 2998
COLO 205 = assay: Growth inhibition of human COLO205 cells; assay type: functional
NCI-H522 = assay: Growth inhibition of human NCI-H522 cells; assay type: functional
NCI-H322M = assay: Growth inhibition of human NCI-H322M cells; assay type: functional
NCI-H460 = assay: Growth inhibition of human NCI-H460 cells; assay type: functional
NCI-H23 = assay: Growth inhibition of human NCI-H23 cells; assay type: functional
NCI-H226 = assay: Growth inhibition of human NCI-H226 cells; assay type: functional
HOP-62 = assay: Growth inhibition of human HOP62 cells; assay type: functional
HOP-92 = assay: Growth inhibition of human HOP92 cells; assay type: functional
[10] = Growth inhibition of human EKVX cells; assay type: functional
A549 = assay: Growth inhibition of human A549 cells; assay type: functional
SR = assay: Growth inhibition of human SR cells; assay type: functional
RPMI-8226 = assay: Growth inhibition of human RPMI8226 cells; assay type: functional

## COc1ccc(/C=C\c2cc(OC)c(OC)c(OC)c2)cc1O [COMBRETASTATIN A4]
[1]
  EC50: 13 nM
HeLa
  IC50: 4.7 nM
SK-OV-3 [2]
  IC50: 9.7 nM

## COc1ccc(N(C)c2nc(N)nc3[nH]c4ccccc4c23)cc1
MOLT-4
  GI50: 47.7 nM
HL-60(TB)
  GI50: 32.2 nM
K562
  GI50: < 10 nM
CCRF-CEM
  GI50: 41.1 nM
[1]
  EC50: 105 nM
MDA-MB-435 [3]
  IC50: 14.7 nM
Bos taurus
  inhibition: 84%
[4]
  IC50: 1400 nM
HeLa
  IC50: 21.3 nM
SK-OV-3 [2]
  IC50: 27.6 nM
MDA-MB-435 [5]
  Activity: Active
MDA-MB-468
  GI50: 26.9 nM
BT-549
  GI50: 94.5 nM
Hs-578T
  GI50: 11.5 nM
MCF7
  GI50: 16.4 nM
MDA-MB-231
  GI50: 64.6 nM
DU-145
  GI50: 31.4 nM
PC-3
  GI50: 44.3 nM
TK-10
  GI50: 56.2 nM
UO-31
  GI50: 53.7 nM
SN12C
  GI50: 80.1 nM
RXF 393
  GI50: 16.9 nM
ACHN
  GI50: 89.6 nM
A498
  GI50: 15.8 nM
786-0
  GI50: 49 nM
[6]
  GI50: 11.5 nM
SK-OV-3 [7]
  GI50: 29.9 nM
OVCAR-8
  GI50: 42.3 nM
OVCAR-5
  GI50: 51.2 nM
OVCAR-3
  GI50: 12.9 nM
OVCAR-4
  GI50: 52.7 nM
UACC-62
  GI50: 27 nM
SK-MEL-28
  GI50: < 10 nM
SK-MEL-5
  GI50: 32.3 nM
SK-MEL-2
  GI50: 19.7 nM
MDA-MB-435 [8]
  GI50: < 10 nM
Malme-3M
  GI50: 304 nM
M14
  GI50: 16.6 nM
LOX IMVI
  GI50: 68.4 nM
U-251
  GI50: 37.3 nM
SNB-19
  GI50: 50.9 nM
SNB-75
  GI50: 12.7 nM
SF-539
  GI50: 24.2 nM
SF-295
  GI50: 26 nM
SW-620
  GI50: 19 nM
SF-268
  GI50: 37.7 nM
KM12
  GI50: 13.2 nM
HT-29
  GI50: 31 nM
HCT-116
  GI50: 29.8 nM
HCT-15
  GI50: 26.1 nM
[9]
  GI50: 23.6 nM
COLO 205
  GI50: 25.8 nM
NCI-H522
  GI50: < 10 nM
NCI-H322M
  GI50: 64.2 nM
NCI-H460
  GI50: 30 nM
NCI-H23
  GI50: 31.8 nM
NCI-H226
  GI50: 133 nM
HOP-62
  GI50: 40 nM
HOP-92
  GI50: 242 nM
[10]
  GI50: 16.7 nM
A549
  GI50: 36.4 nM
SR
  GI50: < 10 nM
RPMI-8226
  GI50: 41.1 nM

## COc1ccc(N(C)c2nc(C)nc3[nH]ccc23)cc1
Bos taurus
  inhibition: 70%
[4]
  IC50: 2600 nM
